Measured values from ChEMBL document CHEMBL1141669, “Nitrile analogs of meperidine as high affinity and selective sigma-1 receptor ligands” (Eur J Med Chem, 2008).

Target: Delta-type opioid receptor (Homo sapiens, UniProt P41143)
Experiment: Binding affinity to delta opioid receptor

Sequence of Delta-type opioid receptor (P41143 whole entry): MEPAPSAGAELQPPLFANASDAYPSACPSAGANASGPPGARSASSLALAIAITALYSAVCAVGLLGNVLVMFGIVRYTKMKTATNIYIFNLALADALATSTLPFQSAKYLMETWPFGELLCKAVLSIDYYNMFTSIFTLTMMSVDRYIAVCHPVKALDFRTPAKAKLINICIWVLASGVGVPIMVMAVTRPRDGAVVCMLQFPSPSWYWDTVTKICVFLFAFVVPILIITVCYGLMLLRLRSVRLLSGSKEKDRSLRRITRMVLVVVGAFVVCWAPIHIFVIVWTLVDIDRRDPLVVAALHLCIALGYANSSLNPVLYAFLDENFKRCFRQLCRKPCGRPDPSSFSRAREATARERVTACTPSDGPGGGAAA

SMILES | Ki
C=C(C)CN1CCC(C#N)(c2ccccc2)CC1 | 5000 nM
CN1CCC(C#N)(c2ccccc2)CC1 | > 10000 nM
C=CCN1CCC(C#N)(c2ccccc2)CC1 | > 10000 nM
N#CC1(c2ccccc2)CCN(Cc2ccccc2)CC1 | > 10000 nM
N#CC1(c2ccccc2)CCN(CCCCc2ccccc2)CC1 | > 10000 nM

Target: Sigma non-opioid intracellular receptor 1 (Rattus norvegicus, UniProt Q9R0C9)
Sequence (Q9R0C9 whole entry): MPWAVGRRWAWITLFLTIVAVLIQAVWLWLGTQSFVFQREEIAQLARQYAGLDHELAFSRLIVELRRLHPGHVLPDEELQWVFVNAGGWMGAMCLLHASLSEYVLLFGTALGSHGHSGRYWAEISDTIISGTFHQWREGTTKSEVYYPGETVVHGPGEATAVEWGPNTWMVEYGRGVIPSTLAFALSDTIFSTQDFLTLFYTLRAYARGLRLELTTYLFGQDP
Experiment: Displacement of [3H](+)-pentazocine from sigma 1 opioid receptor in rat brain cerebellum
Type: tissue-based
Method in brief: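 σ1 radioligand binding with 5 nM [3H](+)-pentazocine in 50 mM Tris–HCl, pH 8.0. Nonspecific binding defined with 10 µM haloperidol. Test ligand at twelve concentrations, 120 min at 25 °C.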

SMILES | Ki
C=C(C)CN1CCC(C#N)(c2ccccc2)CC1 | 3.7 nM
N#CC1(c2ccccc2)CCN(CCCc2ccccc2)CC1 | 0.38 nM
CN1CCC(C#N)(c2ccccc2)CC1 | 113 nM
C=CCN1CCC(C#N)(c2ccccc2)CC1 | 2.2 nM
c1ccc(CCN2CCCCC2)cc1 [1-PHENETHYLPIPERIDINE] | 30 nM
c1ccc(CCN2CCN(c3ccccn3)CC2)cc1 | 322 nM
CCCN1CCC(C#N)(c2ccccc2)CC1 | 1.7 nM
N#CC1(c2ccccc2)CCN(Cc2ccccc2)CC1 | 0.41 nM
N#CC1(c2ccccc2)CCN(CCCCc2ccccc2)CC1 | 49 nM
CC(C)CN1CCC(C#N)(c2ccccc2)CC1 | 0.35 nM
N#CC1(c2ccccc2)CCN(CCc2ccccc2)CC1 | 3.3 nM

Target: Mu-type opioid receptor (Homo sapiens, UniProt P35372)
Sequence (P35372 whole entry): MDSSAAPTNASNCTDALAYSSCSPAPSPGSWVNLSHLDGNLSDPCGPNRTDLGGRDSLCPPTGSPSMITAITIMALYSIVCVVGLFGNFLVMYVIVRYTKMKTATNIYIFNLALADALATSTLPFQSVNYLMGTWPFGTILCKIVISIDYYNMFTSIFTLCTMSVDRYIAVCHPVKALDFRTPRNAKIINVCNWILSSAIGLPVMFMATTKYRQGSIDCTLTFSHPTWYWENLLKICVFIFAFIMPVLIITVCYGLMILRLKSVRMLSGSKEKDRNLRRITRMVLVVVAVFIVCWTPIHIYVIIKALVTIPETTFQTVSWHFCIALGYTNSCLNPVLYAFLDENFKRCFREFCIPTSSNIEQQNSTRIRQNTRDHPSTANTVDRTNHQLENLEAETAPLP
Experiment: Binding affinity to mu opioid receptor

SMILES | Ki
C=C(C)CN1CCC(C#N)(c2ccccc2)CC1 | > 10000 nM
CN1CCC(C#N)(c2ccccc2)CC1 | > 10000 nM
C=CCN1CCC(C#N)(c2ccccc2)CC1 | > 10000 nM
N#CC1(c2ccccc2)CCN(Cc2ccccc2)CC1 | 5900 nM
N#CC1(c2ccccc2)CCN(CCCCc2ccccc2)CC1 | 9800 nM

Target: Kappa-type opioid receptor (Homo sapiens, UniProt P41145)
Sequence (P41145 whole entry): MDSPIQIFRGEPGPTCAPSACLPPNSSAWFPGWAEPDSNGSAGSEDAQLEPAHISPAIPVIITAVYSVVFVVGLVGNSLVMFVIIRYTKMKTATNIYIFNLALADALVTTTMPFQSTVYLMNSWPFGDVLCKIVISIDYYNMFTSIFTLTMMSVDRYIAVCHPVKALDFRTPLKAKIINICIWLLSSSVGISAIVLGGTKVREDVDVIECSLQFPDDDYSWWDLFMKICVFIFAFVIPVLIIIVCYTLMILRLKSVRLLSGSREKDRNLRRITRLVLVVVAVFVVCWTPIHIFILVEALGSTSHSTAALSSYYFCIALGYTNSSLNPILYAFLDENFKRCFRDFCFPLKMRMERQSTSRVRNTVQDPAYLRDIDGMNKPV
Experiment: Binding affinity to kappa opioid receptor

SMILES | Ki
C=C(C)CN1CCC(C#N)(c2ccccc2)CC1 | > 10000 nM
CN1CCC(C#N)(c2ccccc2)CC1 | > 10000 nM
C=CCN1CCC(C#N)(c2ccccc2)CC1 | > 10000 nM
N#CC1(c2ccccc2)CCN(Cc2ccccc2)CC1 | > 10000 nM
N#CC1(c2ccccc2)CCN(CCCCc2ccccc2)CC1 | > 10000 nM

Organism: Rattus norvegicus
Experiment: Selectivity ratio of Ki for rat sigma 2 opioid receptor to Ki for rat sigma 1 opioid receptor

SMILES | Ratio Ki
C=C(C)CN1CCC(C#N)(c2ccccc2)CC1 | 130
N#CC1(c2ccccc2)CCN(CCCc2ccccc2)CC1 | 120
CN1CCC(C#N)(c2ccccc2)CC1 | 19
C=CCN1CCC(C#N)(c2ccccc2)CC1 | 300
c1ccc(CCN2CCCCC2)cc1 [1-PHENETHYLPIPERIDINE] | 5
c1ccc(CCN2CCN(c3ccccn3)CC2)cc1 | 0.53
CCCN1CCC(C#N)(c2ccccc2)CC1 | 84
N#CC1(c2ccccc2)CCN(Cc2ccccc2)CC1 | 1600
N#CC1(c2ccccc2)CCN(CCCCc2ccccc2)CC1 | 27
CC(C)CN1CCC(C#N)(c2ccccc2)CC1 | 180
N#CC1(c2ccccc2)CCN(CCc2ccccc2)CC1 | 36

Target: not listed separately
Experiment: Displacement of [3H]ditolylguanidine from sigma 2 opioid receptor in rat brain cerebellum
Type: tissue-based
Method in brief: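 σ2 sites labeled with 3 nM [3H]di-o-tolylguanidine, with 300 nM (+)-pentazocine present to mask σ1, in 50 mM Tris–HCl, pH 8.0. Nonspecific binding taken with 10 µM haloperidol. Twelve test-ligand concentrations, incubated 120 min at 25 °C.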

SMILES | Ki
C=C(C)CN1CCC(C#N)(c2ccccc2)CC1 | 482 nM
N#CC1(c2ccccc2)CCN(CCCc2ccccc2)CC1 | 46 nM
CN1CCC(C#N)(c2ccccc2)CC1 | 2140 nM
C=CCN1CCC(C#N)(c2ccccc2)CC1 | 662 nM
c1ccc(CCN2CCCCC2)cc1 [1-PHENETHYLPIPERIDINE] | 138 nM
c1ccc(CCN2CCN(c3ccccn3)CC2)cc1 | 170 nM
CCCN1CCC(C#N)(c2ccccc2)CC1 | 143 nM
N#CC1(c2ccccc2)CCN(Cc2ccccc2)CC1 | 657 nM
N#CC1(c2ccccc2)CCN(CCCCc2ccccc2)CC1 | 1310 nM
CC(C)CN1CCC(C#N)(c2ccccc2)CC1 | 63 nM
N#CC1(c2ccccc2)CCN(CCc2ccccc2)CC1 | 118 nM
